# Hits are enriched below; roughly 2.9% of the tested compounds scored in any of these assays.
# ADAM10 inh = inhibitors of human ADAM10 | O14672 | recombinant ADAM10, EDANS/DABCYL FRET peptide cleavage, 3 h | inhibition, % at 7 µM | actives 0.62% (n = 370,000) | AID 720582;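 active = inhibition above a per-campaign cutoff equal to the mean of compounds falling between control-based bounds plus 3 SD, cut at about 20% in these data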;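 note: 0% = DMSO wells while the 100% control is not disclosed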
# CendR NRP1 mod = alters CendR peptide binding to human NRP-1. O14786. actives 0.85% (n = 360,000). FAM-RPARPAR peptide binding to NRP-1, fluorescence polarization. inhibition, % at 25 µM;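 active = inhibition or corrected inhibition above about 18%, plus a signal ratio from 0.5 to 1.5, limit read from the data, passing the limit was not always enough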
# Target sequence (O14786 whole entry, looked up): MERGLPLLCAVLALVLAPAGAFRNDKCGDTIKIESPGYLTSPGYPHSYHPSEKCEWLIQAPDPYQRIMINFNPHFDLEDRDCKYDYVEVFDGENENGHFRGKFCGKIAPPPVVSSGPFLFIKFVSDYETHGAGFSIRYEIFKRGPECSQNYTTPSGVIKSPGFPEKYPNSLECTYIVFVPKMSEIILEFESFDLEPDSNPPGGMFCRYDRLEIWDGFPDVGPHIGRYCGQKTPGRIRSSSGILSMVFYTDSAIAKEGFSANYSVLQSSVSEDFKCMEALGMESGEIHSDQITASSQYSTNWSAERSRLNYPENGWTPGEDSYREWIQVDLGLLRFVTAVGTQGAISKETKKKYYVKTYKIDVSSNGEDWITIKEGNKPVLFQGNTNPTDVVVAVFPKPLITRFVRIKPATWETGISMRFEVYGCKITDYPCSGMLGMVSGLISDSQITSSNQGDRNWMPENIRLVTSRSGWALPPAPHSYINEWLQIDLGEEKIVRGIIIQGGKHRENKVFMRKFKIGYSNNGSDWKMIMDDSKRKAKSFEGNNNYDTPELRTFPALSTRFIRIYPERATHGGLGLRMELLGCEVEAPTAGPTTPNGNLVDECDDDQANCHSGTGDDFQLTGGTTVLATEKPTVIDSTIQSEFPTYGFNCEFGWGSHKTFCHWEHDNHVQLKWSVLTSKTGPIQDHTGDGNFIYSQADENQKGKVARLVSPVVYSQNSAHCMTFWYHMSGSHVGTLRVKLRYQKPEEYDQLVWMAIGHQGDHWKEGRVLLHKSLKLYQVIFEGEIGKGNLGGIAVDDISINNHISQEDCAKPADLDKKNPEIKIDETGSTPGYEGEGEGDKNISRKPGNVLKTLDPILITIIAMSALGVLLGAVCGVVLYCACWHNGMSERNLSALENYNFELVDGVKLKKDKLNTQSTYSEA
# FAS-TE inh = inhibitors of human fatty acid synthase thioesterase domain | actives 0.67% (n = 360,000) | P49327 | inhibition, % at 15 µM | recombinant FAS-TE, OMFH fluorogenic substrate, fluorescence endpoint;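 active = compounds whose normalised, plate-corrected inhibition of enzyme fluorescence in the single-dose primary screen is 50% or more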;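 note: 0% = DMSO with enzyme and 100% = substrate without enzyme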
# ADAM17 inh = ADAM17 inhibition, QFRET primary screen | recombinant ADAM17, EDANS/DABCYL FRET peptide cleavage | inhibition, % at 6.95 µM | actives 0.83% (n = 370,000);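 active = inhibition above the mean of compounds lying between control limits plus 3 SD, set per campaign, cut at about 8.5% in these data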;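 note: 0% = DMSO-only wells as the low control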
# CaV13 FRET inh = Primary screen for inhibitors of IQ motif and Ca2+-dependent inactivation inhibitor domain binding in CACNA1D, Förster resonance energy transfer in living cells, …; AID 743397; HEK cells, CFP/YFP FRET ICDI-IQ, plate reader, 10 min; percent FRET-ratio fall versus neutral wells; inhibition, % at 12.3 µM; actives 0.098% (n = 340,000);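 active = mean replicate inhibition of at least 30% and at least 1% of replicates passing that level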;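 note: 0% = median of the neutral control wells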
# Arrestin-AP2 inh = inhibitors of human beta-arrestin and AP2 interaction; actives 0.31% (n = 340,000); FITC-arrestin peptide / GST-AP2 beads, flow cytometry; AP2 beta2 appendage carries R879A mutation; inhibition, % at 10 µM;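 active = inhibition above a set limit, near 3 SD of compounds lacking own fluorescence, cut at about 54% in these data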;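 note: plate controls were DMSO wells for no effect and 5 µM unlabelled arrestin peptide for full effect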
#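 Measured by: flow cytometry, FL1 (488/535 nm); Material: AP2 appendage R879A on GSH beads; Evaluation: percent response; Timing: pre-incubation 12 min, peptide binding 1 h, room temperature; Also added: 50 nM FITC-arrestin peptide; Medium: PBS with 0.05% Tween 20 and 0.1% BSA.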
# FAS-TE inh conf = FAS thioesterase (human) inhibition, confirmation; shares compounds with FAS-TE inh; recombinant FAS-TE, OMFH fluorogenic substrate, fluorescence; inhibition, % at 15 µM; actives 45% (n = 2,300); AID 624325;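 active = compounds inhibiting the enzyme by at least 50% at 15 µM in any one of the replicates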;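 note: 0% = enzyme with DMSO only and 100% = wells lacking enzyme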
# * = called active by the depositor; i = inactive; · = no result given.
SMILES,ADAM10 inh,CendR NRP1 mod,FAS-TE inh,ADAM17 inh,CaV13 FRET inh,Arrestin-AP2 inh,FAS-TE inh conf
O=C(Nc1nnc(-c2ccccc2Cl)s1)C1CCN(S(=O)(=O)c2ccc(Cl)cc2)CC1,4,-3,72*,1,-5,-3,9
Cc1cc2c(cc1C)C(c1ccccc1OC(C)C)CC(=O)N2 (centres undefined),-2,9,13,-1,-18,34,·
Cc1ccc(CN2C(=O)CSCC2(C)C(=O)NC(C)C)cc1 (centres undefined),-5,12,·,-3,-9,·,·
COc1cc(C2NCC(c3ccc(Cl)cc3Cl)c3c2[nH]c2ccccc32)cc(OC)c1OC (centres undefined),47*,5,66*,22*,-5,27,27
Cc1ccc2nc3n(c(=O)c2c1)-c1cc2ccccc2cc1C(=O)NC3Cc1ccccc1 (centres undefined),10,-6,91*,3,-7,·,2
Cc1cc(C)cc(C(=O)OCCN2CCN(C3CN(Cc4cn(Cc5ccccc5F)nn4)S(=O)(=O)C3)CC2)c1 (centres undefined),-7,·,·,-7,·,·,·
O=C(CSc1ccc([N+](=O)[O-])cn1)Nc1ccc2c(c1)OCCO2,11,9,85*,3,-4,39,88*
CCc1ccc(OCC(=O)N/N=C/c2cc([N+](=O)[O-])ccc2N2CCOCC2)cc1,0,-6,73*,2,-4,-2,24
CCOC(=O)c1cccc(N2C(=O)C3C4C=CC(CC4)C3C2=O)c1 (centres undefined),4,8,-6,-5,-4,13,·
Cc1ccc(NC(=O)c2ccc(Cl)c(S(=O)(=O)Nc3c(C)n(C)n(-c4ccccc4)c3=O)c2)cc1Cl,14,-14,76*,4,-6,-5,18
CC(NC(=O)CN1C(=O)NC2(CCCC2)C1=O)c1ccc(Cl)cc1Cl (centres undefined),-7,6,-8,0,-15,40,·
O=C(Nc1cccc(S(=O)(=O)N2CCOCC2)c1)c1cn(-c2ccccc2)nc1-c1ccccc1,11,4,51*,3,-3,-2,20
COc1ccc([N+](=O)[O-])cc1NC(=O)C1(c2ccccc2)CCOCC1,12,-5,51*,1,0,13,53*
O=C1c2ccc(-c3ccc(Cl)c(C(F)(F)F)c3)cc2S(=O)(=O)c2cccc(C(=O)N3CCN(c4ncc(Br)cn4)CC3)c21,-10,14,69*,-4,-4,-5,11
Cc1ccc(S(=O)(=O)N2C[C@H]3[C@H]4C(=O)N(Cc5ccccc5)C(=O)[C@H]4CC(=O)[C@H]3[C@@H]2c2ccccc2Cl)cc1,15,9,85*,6,-6,·,22
C=CC[C@H](CC(=O)N(CCO)Cc1ccccc1)C(=O)N[C@H](COC(=O)[C@@H](CC=C)CC(=O)OC(C)(C)C)Cc1ccccc1,14,5,17,5,-11,8,·
N#CCSc1nc2c(sc(=S)n2Cc2ccco2)c(=O)n1-c1ccc(F)cc1,19,-5,58*,3,-3,1,17
Nn1c(SCC(=O)Nc2ccccc2-c2ccccc2)nnc1-c1cc(-c2ccc(Cl)cc2)n[nH]1,-3,·,·,0,·,·,·
O=C1CCCN1CCCNc1nc2c(S(=O)(=O)c3ccc(Br)cc3)nnn2c2ccccc12,-2,4,57*,-1,-7,-1,29
CCCc1cc(C(=O)Nc2cc(OC)ccc2OC)cs1,1,-12,17,-3,-6,-7,·
CC(=O)Nc1ccc(OCCCNC(=O)c2c(-c3ccccc3)noc2C)cc1,5,2,-2,-1,-5,3,·
CN(C(=O)COC(=O)c1cc([N+](=O)[O-])ccc1N1CCOCC1)C1CCCCC1,0,10,89*,-1,-5,·,93*
CN(C)C(=O)c1cc(C(=O)c2ccc(F)cc2F)c[nH]1,-3,-2,0,-2,-4,11,·
CCCCOCCCNC(=O)C[C@@H]1C[C@@]2(C(=O)OCC)CCCC=C2N(Cc2cccc3ccccc23)C1=O,19,20,14,7,-2,·,·
COc1cccc(Cn2cc(COC(=O)NCCc3ccccc3)nn2)c1,-2,·,·,2,·,·,·
SMILES,ADAM10 inh,CendR NRP1 mod,FAS-TE inh,ADAM17 inh,CaV13 FRET inh,Arrestin-AP2 inh,FAS-TE inh conf
CC(NC(=O)Cc1ccccc1)C(=O)O (centres undefined),1,-8,-6,-1,-10,-3,·
CC1(C(=O)NS(=O)(=O)c2ccccc2Cl)CCN1C(=O)CC1CCCC1 (centres undefined),5,-17,-6,1,-11,·,·
COCCCNC(=O)C[C@H]1C[C@@]2(C(=O)OC)C(=C[C@H](C(C)(C)C)O[C@@H]2C)N(Cc2cccc3ccccc23)C1=O,13,·,·,4,·,·,·
Cc1ccc(S(=O)(=O)N2C[C@H]3[C@H]4C(=O)N(C5CCCCC5)C(=O)[C@H]4CC(=O)[C@H]3[C@@H]2c2cccc3ccccc23)cc1,4,-2,97*,-3,-6,·,10
Cc1ccc(-n2c(SCC(=O)Nc3cccc4ccccc34)nnc2-c2ccccc2)cc1,-2,·,·,2,·,·,·
CCOc1ccc(NC(=S)Nc2ccc(F)cc2)cc1,-2,3,-4,-3,-7,-13,·
COc1cc(C(=O)NCC(=O)OCC(=O)Nc2nnc(-c3ccccc3)o2)cc(OC)c1OC,-3,0,0,-3,-5,0,·
CN(C)CCCn1c2c(c(SCC(=O)Nc3cccc4ccccc34)nc1=O)CCCC2,-21,9,-3,-5,-4,-8,·
O=C(COC(=O)c1cc([N+](=O)[O-])ccc1N1CCOCC1)NCc1ccccc1,-5,-10,83*,-1,-7,·,90*
CCCC[C@H](C(=O)N(C)c1cccc(OC)c1)[C@@H](O)c1ccc(C(C)=O)cc1,2,·,·,1,·,·,·
Cc1ccc(-c2nnc(SCC(=O)N/N=C/c3c(C)nn(-c4ccccc4)c3C)n2-c2ccc(C)cc2)cc1,-5,3,62*,3,-14,·,16
C=CCNC(=O)CSc1nc2c(c(=O)[nH]1)CCCC2,-6,·,·,3,·,·,·
Cc1ccc(S(=O)(=O)ON2C(=O)c3ccccc3C2=O)c(C)c1,-155,1,75*,-53,-16,-1,94*
